Experiments:
[1] = folding enthalpy; higher = less favourable; fluorescence melt of hairpins on a sequencing array, two-state fit; details: sodium 0.088 M
In short: (§1)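 With Cy3 and quencher oligos annealed, library hairpins on a sequenced MiSeq flow cell were imaged for Cy3 fluorescence in 50 mM Na-HEPES pH 8.0, 25 mM NaCl, in 2.5 °C steps up to 60 °C. Melting temperature and folding enthalpy were derived from bootstrapped two-state fits of signals normalised to pre-quench Cy3 and to control constructs. Four replicates were combined by inverse variance, with fitted temperatures raised by 9.35 °C to match UV melts.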

[2] = melting temperature; fluorescence melt of hairpins on a sequencing array, two-state fit, raised by 9.35 °C to match UV melts; details: sodium 0.088 M
In short: as §1

| Sequence | folding enthalpy [1] | Tm [2] |
| --- | --- | --- |
| GGAGACGAAAGTCTCTCC ((((((....)))..))) | -9.83 kcal/mol | 54.5 °C |
| GGAGACGAAAGTCTTTCC ((((((....)))..))) | -10.9 kcal/mol | 32.6 °C |
| GGAGACGGAAACATCTCC (((((.(....).))))) | -31.8 kcal/mol | 39.5 °C |
| GGAGACGGAAACGTCCCC ((.((((....)))).)) | -20.1 kcal/mol | 49.2 °C |
| GGAGACGGAAACGTTTCC (((.(((....))).))) | -30.3 kcal/mol | 49.5 °C |
| GGAGAGGGAAACCTCCCC ((.((((....)))).)) | -16.2 kcal/mol | 39.9 °C |
| GGAGAGGGAAACCTCTCC (((((((....))))))) | -46.6 kcal/mol | 63.3 °C |
| GGAGATGGAAACATCTTC (.(((((....))))).) | -26.2 kcal/mol | 44.6 °C |
| GGAGCACGAAAGTGTTCC (((.(((....))).))) | -39.8 kcal/mol | 58.8 °C |
| GGAGCCCCGAAAGGGTCC (((..(((....)))))) | -20.4 kcal/mol | 47.4 °C |
| GGAGCCGGAAACGGCCCC ((.((((....)))).)) | -15.5 kcal/mol | 58.5 °C |
| GGAGCGGGAAACCACTCC ((((.((....)).)))) | -34.7 kcal/mol | 49.2 °C |
| GGAGCTACGAAAGTATCC (((..(((....)))))) | -5.61 kcal/mol | 19.7 °C |
| GGAGCTCCGAAAGGATCC (((..(((....)))))) | -10.9 kcal/mol | 30.5 °C |
| GGAGCTGGAAACAGCTTC (.(((((....))))).) | -26.4 kcal/mol | 53.1 °C |
| GGAGGAACGAAAGTTTCC (((..(((....)))))) | -16.2 kcal/mol | 30.4 °C |
| GGAGGACGAAAGTCGTCC (((.(((....))).))) | -28.9 kcal/mol | 59.4 °C |
| GGAGGAGGAAACCCCTCC (((((.(....).))))) | -26.7 kcal/mol | 48.1 °C |
| GGAGGAGGAAACTCCTCC (((((((....))))))) | -40.3 kcal/mol | 65.9 °C |
| GGAGGAGGAAACTCTTCC (((.(((....))).))) | -29.1 kcal/mol | 42.2 °C |
| GGAGGATCGAAAGATTCC (((..(((....)))))) | -19.1 kcal/mol | 28.4 °C |
| GGAGGCCGAAAGGCTCC (((.(((....)))))) | -21.1 kcal/mol | 57.2 °C |
| GGAGGCGAAAGCCACTCC ((((((....)))..))) | -12.1 kcal/mol | 42.6 °C |

| Sequence | folding enthalpy [1] | Tm [2] |
| --- | --- | --- |
| GGAGGCGAAAGCCATTCC ((((((....)))..))) | -7.5 kcal/mol | 34.7 °C |
| GGAGGCGAAAGCCCCTCC ((((((....)))..))) | -12.6 kcal/mol | 59.1 °C |
| GGAGGCGAAAGCCGTTCC ((((((....)))..))) | -8.29 kcal/mol | 41.6 °C |
| GGAGGCGAAAGCCTATCC ((((((....)))..))) | -9.28 kcal/mol | 40.8 °C |
| GGAGGCTCGAAAGAGTCC (((..(((....)))))) | -14.4 kcal/mol | 35.8 °C |
| GGAGGGGGAAACCCCCCC ((.((((....)))).)) | -14.9 kcal/mol | 50.9 °C |
| GGAGGGGGAAACCTCTCC ((((.((....)).)))) | -35.8 kcal/mol | 51.3 °C |
| GGAGGTCCGAAAGGATCC (((..(((....)))))) | -12 kcal/mol | 38.3 °C |
| GGAGGTGCGAAAGCATCC (((..(((....)))))) | -11.6 kcal/mol | 39.3 °C |
| GGAGTACCGAAAGGTTCC (((..(((....)))))) | -15 kcal/mol | 36.3 °C |
| GGAGTACGAAAGTAATCC (((.(((....))).))) | -31 kcal/mol | 51.4 °C |
| GGAGTAGCGAAAGCTTCC (((..(((....)))))) | -16.1 kcal/mol | 38.2 °C |
| GGAGTAGGAAACTATTCC (((.(((....))).))) | -21.4 kcal/mol | 37.5 °C |
| GGAGTAGGAAACTGCTTC (.((.((....)).)).) | -32.7 kcal/mol | 41.4 °C |
| GGAGTCACGAAAGTGTCC (((..(((....)))))) | -13.7 kcal/mol | 32.1 °C |
| GGAGTCGAAAGACAGTCC ((((((....)))..))) | -14.3 kcal/mol | 31.5 °C |
| GGAGTCGAAAGACCATCC ((((((....)))..))) | -11.2 kcal/mol | 29.5 °C |
| GGAGTCGAAAGACCGTCC ((((((....)))..))) | -12.7 kcal/mol | 32.2 °C |
| GGAGTCGAAAGACGCTCC ((((((....)))..))) | -12.6 kcal/mol | 42.3 °C |
| GGAGTCGAAAGACGTTCC ((((((....)))..))) | -11.3 kcal/mol | 37.6 °C |
| GGAGTCGAAAGACTCTCC ((((((....)))..))) | -10.2 kcal/mol | 51.6 °C |
| GGAGTGCGAAAGCAGTCC (((.(((....))).))) | -30.1 kcal/mol | 65.8 °C |
| GGAGTGGAAACACTCC ((((((....)))))) | -33 kcal/mol | 63.2 °C |

| Sequence | folding enthalpy [1] | Tm [2] |
| --- | --- | --- |
| GGAGTGGGAAACCGCTTC (.((.((....)).)).) | -25.7 kcal/mol | 38 °C |
| GGAGTTCGAAAGAAGTCC (((.(((....))).))) | -41.3 kcal/mol | 54.1 °C |
| GGAGTTGGAAACAACCCC ((.((((....)))).)) | -22.8 kcal/mol | 43.5 °C |
| GGAGTTGGAAACGACTCC (((((.(....).))))) | -23.2 kcal/mol | 54.9 °C |
| GGAGTTGGAAACGACTTC (.(((.(....).))).) | -35.4 kcal/mol | 59.7 °C |
| GGATAACGAAAGTTTTCC (((.(((....))).))) | -27.6 kcal/mol | 43.7 °C |
| GGATAAGCGAAAGCTTCC (((..(((....)))))) | -12.4 kcal/mol | 35.5 °C |
| GGATACCGAAAGGTTCC (((.(((....)))))) | -25.6 kcal/mol | 49.3 °C |
| GGATACGAAAGTACATCC ((((((....)))..))) | -17.1 kcal/mol | 34.5 °C |
| GGATACGAAAGTACTCC ((((((....))).))) | -22.9 kcal/mol | 37.9 °C |
| GGATACGAAAGTACTTCC ((((((....)))..))) | -17.1 kcal/mol | 34.8 °C |
| GGATACGAAAGTAGTCC ((((((....))).))) | -20.6 kcal/mol | 40.4 °C |
| GGATACGAAAGTATTTCC ((((((....)))..))) | -24.9 kcal/mol | 28.1 °C |
| GGATACGGAAACGTGTTC (.(.(((....))).).) | -18.8 kcal/mol | 32.2 °C |
| GGATAGCCGAAAGGCTCC (((..(((....)))))) | -9.11 kcal/mol | 38.1 °C |
| GGATAGCGAAAGCTTTCC (((.(((....))).))) | -29.7 kcal/mol | 49.3 °C |
| GGATAGGGAAACCCATCC ((((.((....)).)))) | -29.4 kcal/mol | 39.8 °C |
| GGATAGGGAAACTTATCC (((((.(....).))))) | -30.3 kcal/mol | 35.7 °C |
| GGATATCGAAAGATTTCC (((.(((....))).))) | -30.9 kcal/mol | 41.5 °C |
| GGATCACGAAAGTGGTCC (((.(((....))).))) | -33.7 kcal/mol | 60.4 °C |
| GGATCCACGAAAGTGTCC (((..(((....)))))) | -12.4 kcal/mol | 28.4 °C |
| GGATCCGAAAGGAACTCC ((((((....)))..))) | -13.3 kcal/mol | 34.7 °C |
| GGATCCGAAAGGAAGTCC ((((((....)))..))) | -10.1 kcal/mol | 29.5 °C |

| Sequence | folding enthalpy [1] | Tm [2] |
| --- | --- | --- |
| GGATCCGAAAGGAGGTCC ((((((....)))..))) | -14.9 kcal/mol | 32.9 °C |
| GGATCCGAAAGGATATCC ((((((....)))..))) | -15.2 kcal/mol | 40.7 °C |
| GGATCCGGAAACGGGTCC (((.(((....))).))) | -43.7 kcal/mol | 59.4 °C |
| GGATCCGGAAACGGGTTC (.(.(((....))).).) | -16.8 kcal/mol | 38 °C |
| GGATCCTCGAAAGAGTCC (((..(((....)))))) | -12.3 kcal/mol | 23.6 °C |
| GGATCGCGAAAGCGCTCC (((.(((....))).))) | -25.3 kcal/mol | 54.2 °C |
| GGATCGGGAAACCAATCC ((((.((....)).)))) | -29.6 kcal/mol | 38.2 °C |
| GGATCTACGAAAGTATCC (((..(((....)))))) | -11.3 kcal/mol | 32.9 °C |
| GGATCTTCGAAAGAATCC (((..(((....)))))) | -10.7 kcal/mol | 25.8 °C |
| GGATGAGCGAAAGCTTCC (((..(((....)))))) | -11.4 kcal/mol | 39.4 °C |
| GGATGAGGAAACTCGTCC (((.(((....))).))) | -38.4 kcal/mol | 50.8 °C |
| GGATGCGAAAGCAAATCC ((((((....)))..))) | -21 kcal/mol | 47.1 °C |
| GGATGCGAAAGCAGATCC ((((((....)))..))) | -16.1 kcal/mol | 45.6 °C |
| GGATGCGAAAGCAGTTCC ((((((....)))..))) | -14.3 kcal/mol | 36 °C |
| GGATGCGGAAACACATCC (((((.(....).))))) | -44.2 kcal/mol | 47.9 °C |
| GGATGCGGAAACGCATTC (.(((((....))))).) | -19.2 kcal/mol | 54.5 °C |
| GGATGCGGAAACGCGTCC (((.(((....))).))) | -47.5 kcal/mol | 61.8 °C |
| GGATGCTCGAAAGAGTCC (((..(((....)))))) | -12.1 kcal/mol | 29.1 °C |
| GGATGGGGAAACCCATCC (((((((....))))))) | -46.7 kcal/mol | 66.4 °C |
| GGATGGGGAAACCTGTCC (((..((....))..))) | -29.3 kcal/mol | 41 °C |
| GGATGGGGAAACTCATCC (((((.(....).))))) | -41 kcal/mol | 49.2 °C |

Reference: the array DNA melting data of Ke et al. (doi:10.1101/2024.01.08.574731)
